Data published in ChEMBL document CHEMBL4257520, “Design, synthesis and bioactivity investigation of tetrandrine derivatives as potential anti-cancer agents” (Medchemcomm, 2018).
Calls of active or inactive are those of the source. The calls are words filed in the database; no cut-off is given here.

Legend:
HEL = assay: Antiproliferative activity against HEL cells after 48 hrs by MTT assay; assay type: functional, cell-based; conditions: Homo sapiens
Outline: (§1)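 MTT assay on human cancer lines held at 37 °C, 95% humidity, 5% CO2. Cells were exposed to compounds at 20.0–0.5 μM for 48 h, then washed twice with PBS. MTT (5 mg mL–1 in PBS) was added for 4 h at 37 °C, the formazan was dissolved in DMSO, and A490 was read. IC50 comes from replicate wells over three independent experiments.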

K562 = assay: Antiproliferative activity against human K562 cells after 48 hrs by MTT assay; assay type: functional, cell-based; conditions: K562, 48 h; outline: as §1
PC-3 = assay: Antiproliferative activity against human PC3 cells after 48 hrs by MTT assay; assay type: functional, cell-based; conditions: PC-3, 48 h; outline: as §1
[1] = Antiproliferative activity against human WM9 cells after 48 hrs by MTT assay; assay type: functional, cell-based; conditions: WM9, 48 h; outline: as §1
MDA-MB-231 [2] = assay: Antiproliferative activity against human MDA-MB-231 cells after 48 hrs by MTT assay; assay type: functional, cell-based; conditions: MDA-MB-231, 48 h; outline: as §1
L02 = assay: Cytotoxicity against human HL7702 cells after 48 hrs by MTT assay; assay type: cell-based; conditions: L02, 48 h
Outline: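 Normal human liver HL7702 cells were assessed by MTT assay, with formazan absorbance as the read-out, to give an IC50 for cytotoxicity.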

MDA-MB-231 [3] = assay: Induction of apoptosis in human MDA-MB-231 cells assessed as live cells at 2.5 uM after 24 hrs by Annexin V-FITC/propidium iodide staining based flow cytometry (reference value: 95.7%); assay type: functional
MDA-MB-231 [4] = assay: Induction of apoptosis in human MDA-MB-231 cells assessed as early apoptotic cells at 2.5 uM after 24 hrs by Annexin V-FITC/propidium iodide staining based flow cytometry (reference value: 2.1%); assay type: functional
MDA-MB-231 [5] = assay: Induction of apoptosis in human MDA-MB-231 cells assessed as late apoptotic cells at 2.5 uM after 24 hrs by Annexin V-FITC/propidium iodide staining based flow cytometry (reference value: 1.9%); assay type: functional
MDA-MB-231 [6] = assay: Induction of apoptosis in human MDA-MB-231 cells assessed as necrotic cells at 2.5 uM after 24 hrs by Annexin V-FITC/propidium iodide staining based flow cytometry (reference value: 0.3%); assay type: functional
MDA-MB-231 [7] = assay: Induction of apoptosis in human MDA-MB-231 cells assessed as live cells at 1.25 uM after 24 hrs by Annexin V-FITC/propidium iodide staining based flow cytometry (reference value: 95.7%); assay type: functional
MDA-MB-231 [8] = assay: Induction of apoptosis in human MDA-MB-231 cells assessed as early apoptotic cells at 1.25 uM after 24 hrs by Annexin V-FITC/propidium iodide staining based flow cytometry (reference value: 2.1%); assay type: functional
MDA-MB-231 [9] = assay: Induction of apoptosis in human MDA-MB-231 cells assessed as late apoptotic cells at 1.25 uM after 24 hrs by Annexin V-FITC/propidium iodide staining based flow cytometry (reference value: 1.9%); assay type: functional
MDA-MB-231 [10] = assay: Induction of apoptosis in human MDA-MB-231 cells assessed as necrotic cells at 1.25 uM after 24 hrs by Annexin V-FITC/propidium iodide staining based flow cytometry (reference value: 0.3%); assay type: functional
MDA-MB-231 [11] = assay: Induction of apoptosis in human MDA-MB-231 cells after 24 hrs by Annexin V-FITC/propidium iodide staining based flow cytometry; assay type: functional, cell-based
MDA-MB-231 [12] = assay: Induction of apoptosis in human MDA-MB-231 cells assessed as increase in Bax expression at 2.5 uM after 24 hrs by Western blot analysis; assay type: functional, cell-based
Outline: (§2)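 MDA-MB-231 cells were treated at 2.5 μM for 24 h and lysed in RIPA buffer. Protein was resolved on 10% SDS-PAGE, transferred to PVDF, and blocked in 5% BSA for 2 h at RT. Primary antibodies were applied overnight at 4 °C and HRP-conjugated secondary antibodies for 2 h at RT. Bands were detected by ECL, with β-actin as the loading reference.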

MDA-MB-231 [13] = assay: Induction of apoptosis in human MDA-MB-231 cells assessed as increase in cleaved PARP expression at 2.5 uM after 24 hrs by Western blot analysis; assay type: functional, cell-based; outline: as §2
MDA-MB-231 [14] = assay: Induction of apoptosis in human MDA-MB-231 cells assessed as decrease in Bcl-xl expression at 2.5 uM after 24 hrs by Western blot analysis; assay type: functional, cell-based; outline: as §2
MDA-MB-231 [15] = assay: Induction of apoptosis in human MDA-MB-231 cells assessed as decrease in Bcl2 expression at 2.5 uM after 24 hrs by Western blot analysis; assay type: functional, cell-based; outline: as §2

`COc1cc(NS(=O)(=O)c2ccc3ccccc3c2)c2cc1Oc1ccc(cc1)C[C@H]1c3cc(c(OC)cc3CCN1C)Oc1c(OC)c(OC)cc3c1[C@H](C2)N(C)CC3` showed an IC50 (HEL) of 2.33 µM, an IC50 (K562) of 1.68 µM and an IC50 (PC-3) of 3.96 µM. For the same compound, the IC50 [1] was 4.74 µM, the IC50 (MDA-MB-231 [2]) was 1.18 µM and the IC50 (L02) was 14.4 µM. The Activity (MDA-MB-231 [3]) was 42.6%, the Activity (MDA-MB-231 [4]) was 28.6% and the Activity (MDA-MB-231 [5]) was 27.2%. The Activity (MDA-MB-231 [6]) was 1.5%, the Activity (MDA-MB-231 [7]) was 85.9% and the Activity (MDA-MB-231 [8]) was 3.8%. For the same compound, the Activity (MDA-MB-231 [9]) was 9.6%, the Activity (MDA-MB-231 [10]) was 0.7% and the Activity (MDA-MB-231 [11]) was “Dose-dependent effect”. The Activity (MDA-MB-231 [12]) was “Active”, the Activity (MDA-MB-231 [13]) was “Active” and the Activity (MDA-MB-231 [14]) was “Active”. The Activity (MDA-MB-231 [15]) was “Active”.
